Peptide text beside a SMILES is read from it.
Key:
[1] = molecular target: Rhodesain (Trypanosoma brucei rhodesiense) (UniProt Q95PM0); assay: Inhibition of Trypanosoma brucei rhodesiense rhodesain after 12 hrs by fluorescence spectroscopy-based on-bead assay; parameters: concentration or dose not given beside the values; settings: concentration not given here
How it was run: (§1)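 Library members on resin (PEGA, theoretical loading 0.40 mmol/g; added as DMSO suspension, 0.64 mM final inhibitor) preincubated with enzyme 12 h, then Cbz-Phe-Arg-AMC 40 μM added; AMC release followed by fluorescence (ex 380/em 460 nm). Kinetics compared with inhibitor-free amino-PEGA resin.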

[2] = Inhibition of Plasmodium falciparum falcipain-2 after 12 hrs by fluorescence spectroscopy-based on-bead assay; parameters: concentration or dose not given beside the values; settings: concentration not given here; how it was run: as §1

Rhodesain (Trypanosoma brucei rhodesiense), sequence (Q95PM0 1-450): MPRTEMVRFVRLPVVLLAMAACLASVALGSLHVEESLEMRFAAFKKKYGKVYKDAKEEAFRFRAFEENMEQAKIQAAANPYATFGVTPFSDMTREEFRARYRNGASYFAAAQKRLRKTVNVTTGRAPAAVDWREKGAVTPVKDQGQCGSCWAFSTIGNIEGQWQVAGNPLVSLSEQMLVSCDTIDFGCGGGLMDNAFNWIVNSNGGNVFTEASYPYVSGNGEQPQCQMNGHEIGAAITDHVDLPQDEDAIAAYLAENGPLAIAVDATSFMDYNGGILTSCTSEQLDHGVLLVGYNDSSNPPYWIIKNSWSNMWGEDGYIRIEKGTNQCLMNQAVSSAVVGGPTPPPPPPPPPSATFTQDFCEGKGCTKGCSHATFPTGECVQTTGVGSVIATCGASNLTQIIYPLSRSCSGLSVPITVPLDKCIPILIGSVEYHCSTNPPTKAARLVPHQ

Compound	inhibition [1] [%]	inhibition [2] [%]
CC(C)C[C@H](NC(=O)[C@H](Cc1ccccc1)NC(=O)/C=C/C(=O)N[C@@H](C)C(=O)NCC(=O)N[C@@H](Cc1ccccc1)C(=O)O)C(=O)N[C@@H](C)C(=O)N[C@H](C(N)=O)C(C)C (HELM PEPTIDE1{[C[C@H](NC(=O)/C=C/C(=O)[*:2])C(=O)NCC(=O)N[C@@H](Cc1ccccc1)C(=O)O].F.L.A.V.[am]}$$$$V2.0)	49	45
CC[C@H](C)[C@H](NC(=O)[C@H](CC(N)=O)NC(=O)/C=C/C(=O)N[C@@H](C)C(=O)NCC(=O)N[C@@H](Cc1ccccc1)C(=O)O)C(=O)N[C@H](C(=O)N[C@H](C(N)=O)C(C)C)C(C)C (HELM PEPTIDE1{[C[C@H](NC(=O)/C=C/C(=O)[*:2])C(=O)NCC(=O)N[C@@H](Cc1ccccc1)C(=O)O].N.I.V.V.[am]}$$$$V2.0)	21	33
CC[C@H](C)[C@H](NC(=O)[C@H](CNC(C)=O)NC(=O)/C=C/C(=O)N[C@@H](C)C(=O)NCC(=O)N[C@@H](Cc1ccccc1)C(=O)O)C(=O)N[C@@H](CC(C)C)C(=O)N[C@H](C(N)=O)C(C)C (HELM PEPTIDE1{[C[C@H](NC(=O)/C=C/C(=O)[*:2])C(=O)NCC(=O)N[C@@H](Cc1ccccc1)C(=O)O].[O=C([C@H](CN[*:3])N[*:1])[*:2]].I.L.V.[am]}|PEPTIDE2{[ac]}$PEPTIDE1,PEPTIDE2,2:R3-1:R2$$$V2.0)	61	32
CC(C)C[C@H](NC(=O)[C@H](C)NC(=O)/C=C/C(=O)N[C@@H](C)C(=O)NCC(=O)N[C@@H](Cc1ccccc1)C(=O)O)C(=O)N[C@H](C(=O)N[C@H](C(N)=O)C(C)C)C(C)C (HELM PEPTIDE1{[C[C@H](NC(=O)/C=C/C(=O)[*:2])C(=O)NCC(=O)N[C@@H](Cc1ccccc1)C(=O)O].A.L.V.V.[am]}$$$$V2.0)	59	40
CC(C)[C@H](NC(=O)[C@H](C)NC(=O)[C@@H](NC(=O)[C@H](Cc1ccccc1)NC(=O)/C=C/C(=O)NCC(=O)NCC(=O)N[C@@H](Cc1ccccc1)C(=O)O)C1CCCCC1)C(N)=O (HELM PEPTIDE1{[O=C(/C=C/C(=O)[*:2])NCC(=O)NCC(=O)N[C@@H](Cc1ccccc1)C(=O)O].F.[O=C([C@@H](N[*:1])C1CCCCC1)[*:2]].A.V.[am]}$$$$V2.0)	48	65
CC(C)[C@H](NC(=O)[C@H](C)NC(=O)[C@@H](NC(=O)[C@H](CCC(N)=O)NC(=O)/C=C/C(=O)N[C@@H](C)C(=O)NCC(=O)N[C@@H](Cc1ccccc1)C(=O)O)C1CCCCC1)C(N)=O (HELM PEPTIDE1{[C[C@H](NC(=O)/C=C/C(=O)[*:2])C(=O)NCC(=O)N[C@@H](Cc1ccccc1)C(=O)O].Q.[O=C([C@@H](N[*:1])C1CCCCC1)[*:2]].A.V.[am]}$$$$V2.0)	39	55
CC[C@H](C)[C@H](NC(=O)[C@H](C)NC(=O)/C=C/C(=O)NCC(=O)NCC(=O)N[C@@H](Cc1ccccc1)C(=O)O)C(=O)N[C@@H](CC(C)C)C(=O)N[C@H](C(N)=O)C(C)C (HELM PEPTIDE1{[O=C(/C=C/C(=O)[*:2])NCC(=O)NCC(=O)N[C@@H](Cc1ccccc1)C(=O)O].A.I.L.V.[am]}$$$$V2.0)	58	61
CC(C)[C@H](NC(=O)[C@H](C)NC(=O)[C@@H](NC(=O)[C@H](CCC(N)=O)NC(=O)/C=C/C(=O)NCC(=O)NCC(=O)N[C@@H](Cc1ccccc1)C(=O)O)C1CCCCC1)C(N)=O (HELM PEPTIDE1{[O=C(/C=C/C(=O)[*:2])NCC(=O)NCC(=O)N[C@@H](Cc1ccccc1)C(=O)O].Q.[O=C([C@@H](N[*:1])C1CCCCC1)[*:2]].A.V.[am]}$$$$V2.0)	31	40
CC(=O)NC[C@H](NC(=O)/C=C/C(=O)N[C@@H](C)C(=O)NCC(=O)N[C@@H](Cc1ccccc1)C(=O)O)C(=O)N[C@H](C(=O)N[C@H](C(=O)N[C@H](C(N)=O)C(C)C)C(C)C)c1ccccc1 (HELM PEPTIDE1{[C[C@H](NC(=O)/C=C/C(=O)[*:2])C(=O)NCC(=O)N[C@@H](Cc1ccccc1)C(=O)O].[O=C([C@H](CN[*:3])N[*:1])[*:2]].[Phg].V.V.[am]}|PEPTIDE2{[ac]}$PEPTIDE1,PEPTIDE2,2:R3-1:R2$$$V2.0)	36	20
CC(C)C[C@H](NC(=O)[C@H](Cc1ccccc1)NC(=O)[C@H](CC(N)=O)NC(=O)/C=C/C(=O)N[C@@H](C)C(=O)NCC(=O)N[C@@H](Cc1ccccc1)C(=O)O)C(=O)N[C@H](C(N)=O)C(C)C (HELM PEPTIDE1{[C[C@H](NC(=O)/C=C/C(=O)[*:2])C(=O)NCC(=O)N[C@@H](Cc1ccccc1)C(=O)O].N.F.L.V.[am]}$$$$V2.0)	64	58
CC(C)[C@H](NC(=O)[C@H](C)NC(=O)[C@H](Cc1ccccc1)NC(=O)[C@H](CC(N)=O)NC(=O)/C=C/C(=O)NCC(=O)NCC(=O)N[C@@H](Cc1ccccc1)C(=O)O)C(N)=O (HELM PEPTIDE1{[O=C(/C=C/C(=O)[*:2])NCC(=O)NCC(=O)N[C@@H](Cc1ccccc1)C(=O)O].N.F.A.V.[am]}$$$$V2.0)	66	61
CC(C)[C@H](NC(=O)[C@@H](NC(=O)[C@@H](NC(=O)[C@H](CC(N)=O)NC(=O)/C=C/C(=O)N[C@@H](C)C(=O)NCC(=O)N[C@@H](Cc1ccccc1)C(=O)O)C1CCCCC1)C(C)C)C(N)=O (HELM PEPTIDE1{[C[C@H](NC(=O)/C=C/C(=O)[*:2])C(=O)NCC(=O)N[C@@H](Cc1ccccc1)C(=O)O].N.[O=C([C@@H](N[*:1])C1CCCCC1)[*:2]].V.V.[am]}$$$$V2.0)	50	62
CC(C)[C@H](NC(=O)[C@@H](NC(=O)[C@@H](NC(=O)[C@H](Cc1ccccc1)NC(=O)/C=C/C(=O)NCC(=O)NCC(=O)N[C@@H](Cc1ccccc1)C(=O)O)c1ccccc1)C(C)C)C(N)=O (HELM PEPTIDE1{[O=C(/C=C/C(=O)[*:2])NCC(=O)NCC(=O)N[C@@H](Cc1ccccc1)C(=O)O].F.[Phg].V.V.[am]}$$$$V2.0)	68	35
CC(=O)NC[C@H](NC(=O)/C=C/C(=O)NCC(=O)NCC(=O)N[C@@H](Cc1ccccc1)C(=O)O)C(=O)N[C@@H](CC(C)C)C(=O)N[C@H](C(=O)N[C@H](C(N)=O)C(C)C)C(C)C (HELM PEPTIDE1{[O=C(/C=C/C(=O)[*:2])NCC(=O)NCC(=O)N[C@@H](Cc1ccccc1)C(=O)O].[O=C([C@H](CN[*:3])N[*:1])[*:2]].L.V.V.[am]}|PEPTIDE2{[ac]}$PEPTIDE1,PEPTIDE2,2:R3-1:R2$$$V2.0)	54	41
CC[C@H](C)[C@H](NC(=O)[C@H](Cc1ccccc1)NC(=O)/C=C/C(=O)N[C@@H](C)C(=O)NCC(=O)N[C@@H](Cc1ccccc1)C(=O)O)C(=O)N[C@@H](CC(C)C)C(=O)N[C@H](C(N)=O)C(C)C (HELM PEPTIDE1{[C[C@H](NC(=O)/C=C/C(=O)[*:2])C(=O)NCC(=O)N[C@@H](Cc1ccccc1)C(=O)O].F.I.L.V.[am]}$$$$V2.0)	61	51
CC(C)[C@H](NC(=O)[C@@H](NC(=O)[C@H](Cc1ccccc1)NC(=O)[C@H](Cc1ccccc1)NC(=O)/C=C/C(=O)NCC(=O)NCC(=O)N[C@@H](Cc1ccccc1)C(=O)O)C(C)C)C(N)=O (HELM PEPTIDE1{[O=C(/C=C/C(=O)[*:2])NCC(=O)NCC(=O)N[C@@H](Cc1ccccc1)C(=O)O].F.F.V.V.[am]}$$$$V2.0)	51	60
CC(C)C[C@H](NC(=O)[C@@H](NC(=O)[C@H](CCC(N)=O)NC(=O)/C=C/C(=O)NCC(=O)NCC(=O)N[C@@H](Cc1ccccc1)C(=O)O)C1CCCCC1)C(=O)N[C@H](C(N)=O)C(C)C (HELM PEPTIDE1{[O=C(/C=C/C(=O)[*:2])NCC(=O)NCC(=O)N[C@@H](Cc1ccccc1)C(=O)O].Q.[O=C([C@@H](N[*:1])C1CCCCC1)[*:2]].L.V.[am]}$$$$V2.0)	71	45
CC[C@H](C)[C@H](NC(=O)[C@H](Cc1ccccc1)NC(=O)/C=C/C(=O)NCC(=O)NCC(=O)N[C@@H](Cc1ccccc1)C(=O)O)C(=O)N[C@@H](CC(C)C)C(=O)N[C@H](C(N)=O)C(C)C (HELM PEPTIDE1{[O=C(/C=C/C(=O)[*:2])NCC(=O)NCC(=O)N[C@@H](Cc1ccccc1)C(=O)O].F.I.L.V.[am]}$$$$V2.0)	73	58
CC[C@H](C)[C@H](NC(=O)[C@H](CC(N)=O)NC(=O)/C=C/C(=O)NCC(=O)NCC(=O)N[C@@H](Cc1ccccc1)C(=O)O)C(=O)N[C@H](C(=O)N[C@H](C(N)=O)C(C)C)C(C)C (HELM PEPTIDE1{[O=C(/C=C/C(=O)[*:2])NCC(=O)NCC(=O)N[C@@H](Cc1ccccc1)C(=O)O].N.I.V.V.[am]}$$$$V2.0)	39	57
CC(C)[C@H](NC(=O)[C@H](C)NC(=O)[C@@H](NC(=O)[C@H](C)NC(=O)/C=C/C(=O)N[C@@H](C)C(=O)NCC(=O)N[C@@H](Cc1ccccc1)C(=O)O)c1ccccc1)C(N)=O (HELM PEPTIDE1{[C[C@H](NC(=O)/C=C/C(=O)[*:2])C(=O)NCC(=O)N[C@@H](Cc1ccccc1)C(=O)O].A.[Phg].A.V.[am]}$$$$V2.0)	25	57
CC(C)C[C@H](NC(=O)[C@@H](NC(=O)[C@H](CC(N)=O)NC(=O)/C=C/C(=O)NCC(=O)NCC(=O)N[C@@H](Cc1ccccc1)C(=O)O)C1CCCCC1)C(=O)N[C@H](C(N)=O)C(C)C (HELM PEPTIDE1{[O=C(/C=C/C(=O)[*:2])NCC(=O)NCC(=O)N[C@@H](Cc1ccccc1)C(=O)O].N.[O=C([C@@H](N[*:1])C1CCCCC1)[*:2]].L.V.[am]}$$$$V2.0)	69	45
CC(C)C[C@H](NC(=O)[C@@H](NC(=O)[C@H](CC(N)=O)NC(=O)/C=C/C(=O)N[C@@H](C)C(=O)NCC(=O)N[C@@H](Cc1ccccc1)C(=O)O)C1CCCCC1)C(=O)N[C@H](C(N)=O)C(C)C (HELM PEPTIDE1{[C[C@H](NC(=O)/C=C/C(=O)[*:2])C(=O)NCC(=O)N[C@@H](Cc1ccccc1)C(=O)O].N.[O=C([C@@H](N[*:1])C1CCCCC1)[*:2]].L.V.[am]}$$$$V2.0)	66	40
